# Test results: ChEMBL document CHEMBL2146472, “Identification and development of the 1,4-benzodiazepin-2-one and quinazoline-2,4-dione scaffolds as submicromolar inhibitors of HAT” (2012)
# Active and inactive are the calls of the source. The rule behind the calls is not given here.
# System: Trypanosoma brucei brucei
# Assay: Antitrypanosomal activity against bloodstream form of Trypanosoma brucei brucei S427 after 48 hrs by Alamar Blue assay
# Format: functional
# Conditions: not given
# Method in brief: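 T. b. brucei S427 cultured in HMI-9 with 20% […] FCS, 37 °C, 5% CO2. Compounds from 0.1 M DMSO stocks diluted in HMI-9 (top wells 50, 200 or 400 μM), serially diluted; cells added at 2 × 10⁴ cells/mL. 48 h incubation, then resazurin (Alamar Blue) for further 24 h; fluorescence ex 530/em 590 nm. MIC determined in duplicate.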
row,SMILES,MIC
1,O=C(O)CN1C(=O)CN(CC2CCCCC2)C(=O)c2cc(Cl)ccc21,inactive
2,CN1C(=O)CN(CC2CCNCC2)C(=O)c2ccccc21,inactive
3,O=C(O)CN1C(=O)CN(CC2CCCCC2)C(=O)c2ccccc21,inactive

# More lines, now with the values ahead:
row,MIC,SMILES
1,inactive,CN1C(=O)CN(CC2CCNCC2)C(=O)c2cc(Cl)ccc21
2,inactive,C=CCN1C(=O)CN(CC2CCNCC2)C(=O)c2ccccc21

# Same assay, conditions: S427, 48 h
row,SMILES,MIC [µM]
1,O=c1c2cc(Cl)ccc2n(Cc2ccc(-c3ccccc3)cc2)c(=O)n1CC1CCCCC1,125
2,CCCN1C(=O)CN(CC2CCCCC2)C(=O)c2cc(Cl)ccc21,31.2
3,C=CCN1C(=O)CN(CC2CCCCC2)C(=O)c2ccccc21,125
4,CCN1C(=O)CN(CC2CCCCC2)C(=O)c2ccccc21,62.5
5,CN1C(=O)CN(CC2CCCCC2)C(=O)c2ccccc21,125
6,O=C1c2cc(Cl)ccc2N(CC2CC2)C(=O)CN1CC1CCCCC1,31.2
7,CCN1C(=O)CN(CC2CCCCC2)C(=O)c2cc(Cl)ccc21,62.5
8,CCOC(=O)CN1C(=O)CN(CC2CCCCC2)C(=O)c2ccccc21,125
9,CCCN1C(=O)CN(CC2CCCCC2)C(=O)c2ccccc21,62.5
10,C=CCN1C(=O)CN(CC2CCCCC2)C(=O)c2cc(Cl)ccc21,62.5
11,CC(C)(C)OC(=O)N1CCC(Cn2c(=O)c3cc(Cl)ccc3n(Cc3ccccc3)c2=O)CC1,62.5
12,CCOC(=O)Cn1c(=O)n(CC2CCCCC2)c(=O)c2ccccc21,31.2
13,CCOC(=O)CN1C(=O)CN(CC2CCCCC2)C(=O)c2cc(Cl)ccc21,62.5
14,CN1C(=O)CN(CC2CCCCC2)C(=O)c2cc(Cl)ccc21,62.5
15,CCn1c(=O)n(CC2CCCCC2)c(=O)c2cc(Cl)ccc21,15.6
16,O=c1c2cc(Cl)ccc2n(Cc2ccccc2)c(=O)n1CC1CCCCC1,62.5
17,CCCCn1c(=O)n(CC2CCCCC2)c(=O)c2cc(Cl)ccc21,62.5
18,Cn1c(=O)n(CC2CCCCC2)c(=O)c2ccccc21,62.5
19,Cn1c(=O)n(CC2CCCCC2)c(=O)c2cc(Cl)ccc21,31.2
20,CCOC(=O)Cn1c(=O)n(CC2CCCCC2)c(=O)c2cc(Cl)ccc21,250
21,CC(C)(C)OC(=O)N1CCC(Cn2c(=O)c3ccccc3n(Cc3ccccc3-c3ccccc3)c2=O)CC1,125
22,CCn1c(=O)n(CC2CCCCC2)c(=O)c2ccccc21,31.2
23,CCCCN1C(=O)CN(CC2CCNCC2)C(=O)c2ccccc21,62.5
24,CCCCN1C(=O)CN(CC2CCCCC2)C(=O)c2ccccc21,31.2
25,O=C1c2ccccc2N(CC2CC2)C(=O)CN1CC1CCCCC1,62.5
26,O=c1c2ccccc2n(Cc2ccccc2)c(=O)n1CC1CCCCC1,15.6
27,CC(C)(C)OC(=O)N1CCC(Cn2c(=O)c3cc(Cl)ccc3n(Cc3ccc(-c4ccccc4)cc3)c2=O)CC1,125
28,CCCCN1C(=O)CN(CC2CCCCC2)C(=O)c2cc(Cl)ccc21,15.6
29,O=c1c2ccccc2n(Cc2ccccc2-c2ccccc2)c(=O)n1CC1CCCCC1,7.8
30,O=c1c2cc(Cl)ccc2n(Cc2ccccc2)c(=O)n1CC1CCNCC1,15.6

# Next, values leading:
row,MIC [µM],SMILES
1,125,O=C1c2cc(Cl)ccc2N(Cc2ccccc2)C(=O)CN1CC1CCNCC1
2,250,O=C1c2ccccc2N(Cc2ccccc2)C(=O)CN1CC1CCNCC1
3,3.9,O=C1c2cc(Cl)ccc2N(Cc2ccc(-c3ccccc3)cc2)C(=O)CN1CC1CCCCC1
4,31.2,O=C1c2ccccc2N(Cc2ccccc2)C(=O)CN1CC1CCCCC1
5,250,CCCCN1C(=O)CN(CC2CCNCC2)C(=O)c2cc(Cl)ccc21
6,7.8,O=C1c2cc(Cl)ccc2N(Cc2ccccc2-c2ccccc2)C(=O)CN1CC1CCNCC1
7,7.8,CC(C)(C)OC(=O)N1CCC(Cn2c(=O)c3cc(Cl)ccc3n(Cc3ccccc3-c3ccccc3)c2=O)CC1
8,0.97,O=c1c2cc(Cl)ccc2n(Cc2ccccc2-c2ccccc2)c(=O)n1CC1CCNCC1
9,3.9,O=c1c2ccccc2n(Cc2ccccc2-c2ccccc2)c(=O)n1CC1CCNCC1
10,7.8,O=C1c2ccccc2N(Cc2ccc(-c3ccccc3)cc2)C(=O)CN1CC1CCCCC1
11,15.6,O=C1c2cc(Cl)ccc2N(Cc2ccccc2)C(=O)CN1CC1CCCCC1
12,250,C=CCN1C(=O)CN(CC2CCNCC2)C(=O)c2cc(Cl)ccc21
13,31.2,O=C1c2ccccc2N(Cc2ccccc2-c2ccccc2)C(=O)CN1CC1CCNCC1
14,62.5,O=c1c2cc(Cl)ccc2n(Cc2ccccc2-c2ccccc2)c(=O)n1CC1CCCCC1
15,125,O=C1c2ccccc2N(Cc2ccccc2-c2ccccc2)C(=O)CN1CC1CCCCC1
16,7.8,O=C1c2cc(Cl)ccc2N(Cc2ccccc2-c2ccccc2)C(=O)CN1CC1CCCCC1
17,0.97,O=c1c2cc(Cl)ccc2n(Cc2ccc(-c3ccccc3)cc2)c(=O)n1CC1CCNCC1
